Measurements from ChEMBL document CHEMBL4177755, “Combating Drug-Resistant Fungi with Novel Imperfectly Amphipathic Palindromic Peptides” (J Med Chem, 2018).

Tests used:
Type in all cases: functional
[1] = test system: Escherichia coli; assay: Antibacterial activity against Escherichia coli ATCC 25922 after 18 hrs in presence of MgCl2 by broth dilution method
[2] = test system: Escherichia coli; assay: Antibacterial activity against Escherichia coli ATCC 25922 after 18 hrs in presence of KCl by broth dilution method
[3] = test system: Staphylococcus aureus; assay: Antibacterial activity against methicillin-resistant Staphylococcus aureus ATCC 4330 after 24 hrs
Summary of the method: (§1)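 Modified NCCLS broth microdilution. Mid-log bacteria at (0.5−1) × 10^5 CFU/mL in MHB were mixed 1:1 with peptide serially diluted in 0.2% BSA and incubated 24 h at 37 °C. Absorbance was read at 492 nm; MIC is the lowest concentration inhibiting 95% of growth. At least 3 repeats.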

[4] = test system: Staphylococcus epidermidis; assay: Bactericidal activity against Staphylococcus epidermidis ATCC 12228
Summary of the method: (§2)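 Wells from the 24 h, 37 °C MHB microdilution plates (bacteria at a final (0.5−1) × 10^5 CFU/mL; peptide diluted in 0.2% BSA) were plated on agar and incubated overnight. MBC is the lowest concentration killing >99.9% of cells. Each test was reproduced at least 3 times.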

[5] = test system: Escherichia coli; assay: Antibacterial activity against Escherichia coli ATCC 25922 after 18 hrs in presence of 25% human heat-inactivated serum by broth dilution method
[6] = test system: Staphylococcus aureus; assay: Bactericidal activity against Staphylococcus aureus ATCC 29213; summary of the method: as §2
[7] = test system: Escherichia coli; assay: Antibacterial activity against Escherichia coli ATCC 25922 after 18 hrs in presence of FeCl3 by broth dilution method
[8] = test system: Staphylococcus epidermidis; assay: Antibacterial activity against Staphylococcus epidermidis ATCC 12228 after 24 hrs
Summary of the method: (§3)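 Broth microdilution. Mid-log bacteria in MHB at a final (0.5−1) × 10^5 CFU/mL were mixed with equal volumes of peptide serially diluted in 0.2% BSA. Plates were incubated 24 h at 37 °C and read at A492. MIC is the lowest concentration inhibiting 95% of growth. Each test was repeated at least 3 times.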

[9] = test system: Salmonella enterica subsp. enterica serovar Pullorum; assay: Bactericidal activity against Salmonella pullorum ATCC 7913; summary of the method: as §2
[10] = test system: Escherichia coli; assay: Antibacterial activity against Escherichia coli ATCC 25922 after 18 hrs in presence of 50% human heat-inactivated serum by broth dilution method
[11] = test system: Escherichia coli; assay: Antibacterial activity against Escherichia coli ATCC 25922 after 24 hrs; summary of the method: as §3
[12] = test system: Escherichia coli; assay: Bactericidal activity against Escherichia coli ATCC 25922; summary of the method: as §2
[13] = test system: Staphylococcus aureus; assay: Bactericidal activity against Staphylococcus aureus ATCC 25923; summary of the method: as §2
[14] = test system: Staphylococcus aureus; assay: Antibacterial activity against Staphylococcus aureus ATCC 29213 after 24 hrs; summary of the method: as §1
[15] = test system: Staphylococcus aureus; assay: Bactericidal activity against methicillin-resistant Staphylococcus aureus ATCC 4330
Summary of the method: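 Bacteria at (0.5−1) × 10^5 CFU/mL in MHB were exposed to serially diluted peptide (0.2% BSA) for 24 h at 37 °C, then 50 μL aliquots were plated on agar overnight. MBC is the lowest concentration killing >99.9% of cells. At least 3 repeats.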

[16] = test system: Staphylococcus aureus; assay: Antibacterial activity against Staphylococcus aureus ATCC 25923 after 24 hrs; summary of the method: as §1
[17] = test system: Escherichia coli; assay: Bactericidal activity against Escherichia coli 1005; summary of the method: as §2
[18] = test system: Escherichia coli; assay: Antibacterial activity against Escherichia coli ATCC 25922 after 18 hrs in presence of NaCl by broth dilution method
[19] = test system: Salmonella enterica subsp. enterica serovar Pullorum; assay: Antibacterial activity against Salmonella pullorum ATCC 7913 after 24 hrs; summary of the method: as §3
[20] = test system: Escherichia coli; assay: Antibacterial activity against Escherichia coli ATCC 25922 after 18 hrs in presence of NH4Cl by broth dilution method
[21] = test system: Escherichia coli; assay: Antibacterial activity against Escherichia coli ATCC 25922 after 18 hrs in presence of CaCl2 by broth dilution method
[22] = test system: Salmonella typhimurium; assay: Bactericidal activity against Salmonella typhimurium ATCC 14028; settings: Salmonella enterica subsp. enterica serovar Typhimurium; summary of the method: as §2
[23] = test system: Salmonella typhimurium; assay: Antibacterial activity against Salmonella typhimurium ATCC 14028 after 24 hrs; settings: Salmonella enterica subsp. enterica serovar Typhimurium; summary of the method: as §3
[24] = test system: Escherichia coli; assay: Antibacterial activity against Escherichia coli ATCC 25922 after 18 hrs in presence of ZnCl2 by broth dilution method
[25] = test system: Escherichia coli; assay: Antibacterial activity against Escherichia coli 1005 after 24 hrs; summary of the method: as §3
[26] = test system: Escherichia coli; assay: Antibacterial activity against Escherichia coli ATCC 25922 after 18 hrs in presence of 12.5% human heat-inactivated serum by broth dilution method

GENTAMICIN
MIC [1]: 1 µM
MIC [2]: 1 µM
MIC95 [3]: 8 µM
MBC99.9 [4]: 1 µM
MIC [5]: 1 µM
MBC99.9 [6]: 1 µM
MIC [7]: 1 µM
MIC95 [8]: 0.5 µM
MBC99.9 [9]: 2 µM
MIC [10]: 2 µM
MIC95 [11]: 1 µM
MBC99.9 [12]: 2 µM
MBC99.9 [13]: 1 µM
MIC95 [14]: 1 µM
MBC99.9 [15]: 8 µM
MIC95 [16]: 1 µM
MBC99.9 [17]: 1 µM
MIC [18]: 2 µM
MIC95 [19]: 1 µM
MIC [20]: 2 µM
MIC [21]: 1 µM
MBC99.9 [22]: 4 µM
MIC95 [23]: 2 µM
MIC [24]: 2 µM
MIC95 [25]: 0.5 µM
MIC [26]: 1 µM
